Tests used:
Homo sapiens [1] = organism: Homo sapiens; experiment: Compound was tested for its effect on Reverse Transcriptase (RT) production by HIV-Infected Human T4+ Lymphocytes (C8166) at 100 uM; assay type: functional
Homo sapiens [2] = organism: Homo sapiens; experiment: Compound was tested for its effect on Reverse Transcriptase (RT) production by HIV-Infected Human T4+ Lymphocytes (C8166) at 2 uM; assay type: functional
Homo sapiens [3] = organism: Homo sapiens; experiment: Compound was tested for its effect on Reverse Transcriptase (RT) production by HIV-Infected Human T4+ Lymphocytes (C8166) at 20 uM; assay type: functional
Homo sapiens [4] = organism: Homo sapiens; experiment: Compound was tested for its effect on Reverse Transcriptase (RT) production by HIV-Infected Human T4+ Lymphocytes (C8166) at 200 uM; assay type: functional
Homo sapiens [5] = organism: Homo sapiens; experiment: Compound was tested for its effect on the growth of human T4+ lymphocytes (C8166) in culture at 10 uM; assay type: functional
Homo sapiens [6] = organism: Homo sapiens; experiment: Compound was tested for its effect on the growth of human T4+ lymphocytes (C8166) in culture at 100 uM; assay type: functional
Homo sapiens [7] = organism: Homo sapiens; experiment: Compound was tested for its effect on the growth of human T4+ lymphocytes (C8166) in culture at 1000 uM; assay type: functional
Homo sapiens [8] = organism: Homo sapiens; experiment: Compound was tested for its effect on the growth of human T4+ lymphocytes (C8166) in culture at 500 uM; assay type: functional
Homo sapiens [9] = organism: Homo sapiens; experiment: Compound was tested for its relative effect on p24 viral core protein production by HIV -infected human T4+ lymphocytes (C8166) at 100 uM; assay type: functional
Homo sapiens [10] = organism: Homo sapiens; experiment: Compound was tested for its relative effect on p24 viral core protein production by HIV -infected human T4+ lymphocytes (C8166) at 20 uM; assay type: functional
Homo sapiens [11] = organism: Homo sapiens; experiment: Compound was tested for its relative effect on p24 viral core protein production by HIV -infected human T4+ lymphocytes (C8166) at 200 uM; assay type: functional
Homo sapiens [12] = organism: Homo sapiens; experiment: Compound was tested for its effect on the growth of human T lymphocytes (SupT1) in culture at 1 uM; assay type: functional
Outline: (§1)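 Uninfected lymphocyte lines (Raji B cells or SupT1 T cells) kept in growth medium and given drug dilutions. After 48 h, cells stained with trypan blue and counted. Viable cells (dye exclusion) expressed as percentage of untreated controls. Values from a typical experiment.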

Homo sapiens [13] = organism: Homo sapiens; experiment: Compound was tested for its effect on the growth of human T lymphocytes (SupT1) in culture at 10 uM; assay type: functional; outline: as §1
Homo sapiens [14] = organism: Homo sapiens; experiment: Compound was tested for its effect on the growth of human T lymphocytes (SupT1) in culture at 100 uM; assay type: functional; outline: as §1
Homo sapiens [15] = organism: Homo sapiens; experiment: Compound was tested for its effect on the growth of human T lymphocytes (SupT1) in culture at 1000 uM; assay type: functional; outline: as §1
Homo sapiens [16] = organism: Homo sapiens; experiment: Compound was tested for its effect on the growth of human T lymphocytes (SupT1) in culture at 500 uM; assay type: functional; outline: as §1
Homo sapiens [17] = organism: Homo sapiens; experiment: Compound was tested for its effect on the growth of human B lymphocytes (Raji) in culture at 1 uM; assay type: functional; outline: as §1
Homo sapiens [18] = organism: Homo sapiens; experiment: Compound was tested for its effect on the growth of human B lymphocytes (Raji) in culture at 10 uM; assay type: functional; outline: as §1
Homo sapiens [19] = organism: Homo sapiens; experiment: Compound was tested for its effect on the growth of human B lymphocytes (Raji) in culture at 100 uM; assay type: functional; outline: as §1
Homo sapiens [20] = organism: Homo sapiens; experiment: Compound was tested for its effect on the growth of human B lymphocytes (Raji) in culture at 1000 uM; assay type: functional; outline: as §1
Homo sapiens [21] = organism: Homo sapiens; experiment: Compound was tested for its effect on the growth of human B lymphocytes (Raji) in culture at 500 uM; assay type: functional; outline: as §1
SC-1 (Mus musculus) [22] = experiment: Compound was tested for its effect on the growth of mouse fibroblasts (SC-1) in culture at 1 uM
SC-1 (Mus musculus) [23] = experiment: Compound was tested for its effect on the growth of mouse fibroblasts (SC-1) in culture at 10 uM
SC-1 (Mus musculus) [24] = experiment: Compound was tested for its effect on the growth of mouse fibroblasts (SC-1) in culture at 100 uM
Homo sapiens [25] = organism: Homo sapiens; experiment: Compound was tested for its effect on reverse transcriptase of HIV-infected human T4+ lymphocytes (C8166) at 2 uM; assay type: functional
Outline: (§2)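 C8166 T4+ cells (~2 × 10⁵ per well) exposed to drug dilutions, then infected with 2500 RT units of cell-free HIV HXBc2 strain; FBS heat-inactivated (55 °C, 60 min) or not. Drug-containing medium replaced every 3 days. On day 6, RT activity measured in cell supernatants and compared with untreated controls.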

Homo sapiens [26] = organism: Homo sapiens; experiment: Compound was tested for its effect on reverse transcriptase of HIV-infected human T4+ lymphocytes (C8166) at 20 uM; assay type: functional; outline: as §2

**Q.** Nc1nc(Cl)nc2c1ncn2C1CCC(CO)O1 (configuration not stated) was tested. Which Control (Homo sapiens [1]) did it give?
**A.** 3%

**Q.** What about the Control (Homo sapiens [2]) of the same molecule?
**A.** 100%

**Q.** And the Control (Homo sapiens [3])?
**A.** 57%

**Q.** What about the Control (Homo sapiens [4]) of the same molecule?
**A.** <1%

**Q.** And the Control (Homo sapiens [5])?
**A.** 94%

**Q.** What about the Control (Homo sapiens [6]) of the same molecule?
**A.** 77%

**Q.** What about the Control (Homo sapiens [7]) of the same molecule?
**A.** 0%

**Q.** And the Control (Homo sapiens [8])?
**A.** 37%

**Q.** And the p24 (Homo sapiens [9])?
**A.** 2.2 ng/mL

**Q.** And the p24 (Homo sapiens [10])?
**A.** 16 ng/mL

**Q.** And the p24 (Homo sapiens [11])?
**A.** 0.2 ng/mL

**Q.** Nc1ncnc2c1ncn2[C@H]1CC[C@@H](CO)O1 was tested. Which Control (Homo sapiens [1]) did it give?
**A.** <1%

**Q.** What about the Control (Homo sapiens [2]) of the same molecule?
**A.** 25%

**Q.** What about the Control (Homo sapiens [3]) of the same molecule?
**A.** 25%

**Q.** What about the Control (Homo sapiens [4]) of the same molecule?
**A.** <1%

**Q.** And the Control (Homo sapiens [5])?
**A.** 116%

**Q.** What about the Control (Homo sapiens [6]) of the same molecule?
**A.** 116%

**Q.** And the Control (Homo sapiens [7])?
**A.** 91%

**Q.** What about the Control (Homo sapiens [8]) of the same molecule?
**A.** 90%

**Q.** And the p24 (Homo sapiens [9])?
**A.** 1.8 ng/mL

**Q.** What about the p24 (Homo sapiens [10]) of the same molecule?
**A.** 28 ng/mL

**Q.** And the p24 (Homo sapiens [11])?
**A.** 0.2 ng/mL

**Q.** With Nc1nc(Cl)nc2c1ncn2C1OC(CO)CC1O (configuration not stated) as the molecule, how does the Control (Homo sapiens [12]) read?
**A.** 100%

**Q.** What about the Control (Homo sapiens [13]) of the same molecule?
**A.** 81%

**Q.** What about the Control (Homo sapiens [14]) of the same molecule?
**A.** 73%

**Q.** And the Control (Homo sapiens [15])?
**A.** 8%

**Q.** What about the Control (Homo sapiens [16]) of the same molecule?
**A.** 13%

**Q.** What about the Control (Homo sapiens [17]) of the same molecule?
**A.** 98%

**Q.** And the Control (Homo sapiens [18])?
**A.** 69%

**Q.** And the Control (Homo sapiens [19])?
**A.** 43%

**Q.** And the Control (Homo sapiens [20])?
**A.** 3%

**Q.** And the Control (Homo sapiens [21])?
**A.** 8%

**Q.** And the Control (SC-1 (Mus musculus) [22])?
**A.** 82%

**Q.** And the Control (SC-1 (Mus musculus) [23])?
**A.** 53%

**Q.** And the Control (SC-1 (Mus musculus) [24])?
**A.** 2%

**Q.** Which Control (Homo sapiens [25]) does the source give for Nc1nc(Cl)nc2c1ncn2C1C=CC(CO)O1 (configuration not stated) here?
**A.** 53%

**Q.** And the Control (Homo sapiens [26])?
**A.** 25%

From ChEMBL document CHEMBL1124618, “Synthesis of the 2-chloro analogues of 3'-deoxyadenosine, 2',3'-dideoxyadenosine, and 2',3'-didehydro-2',3'-dideoxyadenosine as potential antiviral agents” (1989)
